# Compound activity: PubChem, several laboratories
# APP 5'UTR act = activates APP 5'UTR luciferase reporter; SH-SY5Y APP 5'UTR luciferase reporter, luminescence; zero percent = DMSO vehicle wells; activation, % at 2 µM; hit rate 1% among 190,000; AID 1276;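 active = activation above a set limit, based on mean plus 3 SD of controls, cut at about 140% in these data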
# STAT3 inh = reduces IL-6 driven STAT3 reporter signal; U3A cells, IL-6 STAT3-luciferase reporter, luminescence; host cell line lacks STAT1; inhibition, % at 5.5 µM; hit rate 0.89% among 190,000; AID 862;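 active = inhibition above the mean inhibition across all screened compounds plus 3 SD, cut at about 44% in these data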;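 also: 0% = DMSO only wells and 100% = 100 µM nifuroxazide control wells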
# STAT1 activator = activators of IFN-gamma induced STAT1 signaling | NIH 3T3 STAT1-luciferase reporter, luminescence; 100% = IFN-gamma alone, no compound | activation (% of control), % at 5.5 µM | hit rate 2.6% among 200,000 | AID 932;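 active = activation above the screen-wide mean activation plus 3 SD, cut at about 130% in these data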;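 also: raw ratio to IFN-gamma control signal so 100% means no change and 0% no light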
# STAT3 activator = activators of IL-6 induced STAT3 signaling | U3A cells, IL-6 STAT3-luciferase reporter, luminescence; 100% = signal with IL-6 EC80 alone | activation (% of control), % at 5.6 µM | hit rate 0.91% among 190,000 | AID 871;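 active = activation above the screen-wide mean of compound activation plus 3 SD, cut at about 130% in these data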;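 also: 0% = background luminescence of wells with medium and substrate only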
#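 Material: STAT1-lacking human U3A cells, STAT3 luciferase reporter | Benchmarks: IL-6-only wells as 100% reference | Probe or stimulus: IL-6 (33 ng/mL) | Timing: Compound 1 h, then IL-6 6 h at 37 °C | Detection: Luminescence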
# STAT1 blocker = reduces IFN-gamma driven STAT1 reporter signal. NIH 3T3 STAT1-luciferase reporter, luminescence. inhibition, % at 5.5 µM. hit rate 0.35% among 200,000. AID 920;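 active = inhibition above a set limit, the mean inhibition across all tested compounds plus 3 SD, cut at about 34% in these data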;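 also: 0% = IFN-gamma with DMSO and 100% = IFN-gamma with 300 µM nifuroxazide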
# NF-kB neuron act = compounds increasing NF-kB expression in human neuronal cells | NF-kB reporter expression; hits give high values | fold change at 12.5 µM | hit rate 1.6% among 190,000; in the data active = fold change above about 3.3
# The depositor's hits bear a star; / = not tested or not shown. Shown are actives, neighbours in structure and some others; about 5.1% of the full set was active somewhere.
SMILES,APP 5'UTR act,STAT3 inh,STAT1 activator,STAT3 activator,STAT1 blocker,NF-kB neuron act
Cn1cc(Br)c(C(=O)NC2C3CC4CC(C3)CC2C4)n1 (configuration not stated),14,-10,147*,108,-51,1.1
CC(=O)NC1=NN(C(C)=O)C(c2ccccn2)S1 (configuration not stated),2,23,102,89,-3,1.1
CCCCOc1ccc(-c2nc(-c3cccnc3)no2)cc1,175*,-4,128,107,-29,5.2*
Oc1ccc(F)cc1-c1cc(-c2ccc3c(c2)OCCO3)n[nH]1,197*,6,110,98,-11,11*
Cn1cnnc1SCC(=O)Nc1ccc2nc(SCc3ccccc3F)sc2c1,72,-16,146*,114,-52,2.9
CC1CCN(S(=O)(=O)N2CCC(C(=O)NCCC3=CCCCC3)CC2)CC1,12,0,102,104,-4,0.94
Cc1ccc(SCC(=O)Nc2ccc(N3CCN(C)CC3)c(F)c2)cc1,32,6,133*,99,-36,2.4
COc1cccc(N/C=C/c2onc(C)c2[N+](=O)[O-])c1,146*,15,144*,95,-47,1.5
COc1ccc(CNC(=O)CSCc2ccccc2Cl)cc1,35,0,117,101,-19,1.6
Cc1csc(=Nc2ccccc2)n1CCCN1CCCC1=O,19,12,95,97,6,1
O=C(COc1ccc([N+](=O)[O-])cc1)Nc1ccc(C(=O)Nc2ccccc2C(=O)O)cc1,0,12,96,93,3,1.2
CCOc1ccc(CC(=O)N2N=C(C)CC2(O)C(F)(F)F)cc1 (configuration not stated),2,1,104,98,-4,0.93
OCC1CCCN(C(=S)Nc2ccc(Oc3ccccc3)cc2)C1 (configuration not stated),69,-6,147*,109,-54,2.4
Cc1ccc(N=Nc2c(N)n(-c3ccccc3)[nH]c2=O)cc1,26,-12,139*,111,-44,4.2*
CCOc1ncccc1C(=O)N1CCN(c2cccc(C)c2C)CC1,-95,-13,97,120,1,3.9*
Cc1nc(Nc2nc(=O)c3ccccc3n2C)nc2c(C)cccc12,16,-40,99,142*,1,/
COc1ccc(C(=O)Nc2nc(C)c(C)s2)cc1OC,104,4,139*,100,-43,1.9
Cc1ccc(NC(=O)COC(=O)[C@H](C)NC(N)=O)c(C)c1,14,1,99,105,-1,0.89
CCOC(=O)c1c(C)[nH]c(C2=NNC(=NC3CC3)SC2)c1C,158*,76*,43,40,61*,0.89
N/C(=N\OC(=O)c1ccc2c(c1)OCO2)c1cccnc1,118,12,87,91,12,3.5*
CCOC(=O)CCC(=O)Nc1ccc([N+](=O)[O-])cc1C,-8,4,102,99,-5,1.1
COc1cc(/C=C/C(=O)O)cc(S(=O)(=O)NCc2ccc3c(c2)OCO3)c1OC,4,3,100,102,-1,1.1
CN(C)c1ncccc1-c1nc2ccccc2s1,7,-4,99,104,1,1
Cc1cc(C)nc(Nc2nc3ccccc3s2)n1,147*,-61,129*,156*,-36,1.2
COCCNC(=S)Nc1ccc(N2CCCCC2)cc1,12,-3,107,104,-8,1.4
SMILES,APP 5'UTR act,STAT3 inh,STAT1 activator,STAT3 activator,STAT1 blocker,NF-kB neuron act
Cc1cc(C(=O)N/N=C/c2cccc([N+](=O)[O-])c2)c(C)n1-c1ccccc1,36,-5,132*,104,-35,1.2
O=C(c1ccccc1)c1nnc(-c2ccccc2F)o1,90,16,115,90,-16,9.8*
COc1cccc(-c2nc(-c3ccc4c(c3)NC(=O)CO4)cs2)c1,52,6,142*,102,-48,1.6
O=C(NCCN1C(=O)C2C3C=CC(C3)C2C1=O)Nc1ccc(Br)cc1 (configuration not stated),/,-3,141*,111,-46,2.2
CC(c1nnc(SCC(=O)Nc2cccnc2Cl)n1Cc1ccccc1)N(C)C (configuration not stated),7,7,101,99,-3,1.2
c1ccc(C(Cc2nc(-c3cccnc3)no2)c2ccccc2)cc1,-7,12,98,95,2,0.92
CCOc1ccc2nc(N3CCC(C(=O)N4CCN(C5CCCCC5)CC4)CC3)sc2c1,12,24,117,84,-19,1
COc1cccc(/C=N/N2CCN(c3ccccc3OC)CC2)c1,32,22,135*,88,-35,1.9
CN(C)CC(O)CN1C(=O)N(CN2C(=O)N(CC(O)CN(C)C)C(=O)C2(C)C)C(C)(C)C1=O (configuration not stated),18,-3,102,104,-4,1.1
CCn1cc(C(=O)N2CCc3ccccc32)c(=O)c2cc(S(=O)(=O)N3CCCC3)ccc21,-1,-26,99,133*,2,1.1
Clc1nc(-c2ccccn2)nc2scc(-c3ccccc3)c12,113,26,127,78,-30,3.3*
O=C1c2cccc3c(N4CCCCC4)ccc(c23)C(=O)N1c1cccc(O)c1,25,2,130*,100,-32,2
CC(=O)Nc1ccc2c(c1)ncn2C,15,-3,98,104,7,1.4
CCCN(CCC)CC(O)Cn1cc(/C=C/C(=O)c2ccccc2)c2ccccc21 (configuration not stated),20,-2,107,109,-9,0.93
CCCc1cc2c(=O)c(-c3ccccn3)coc2cc1OC,16,7,136*,98,-39,3.9*
Oc1ccc(Br)cc1/C=N/N1CCN(Cc2ccccc2)CC1,-4,-3,105,102,-6,2.9
O=C(/C=C/c1ccccc1)N1CCC(c2ccccc2)C1 (configuration not stated),141*,-3,137*,105,-42,4.4*
O=C(Nc1cccc(S(=O)(=O)Nc2ccc(Cl)cc2)c1)c1cc2c(s1)CCCC2,0,-11,96,105,5,0.71
COc1ccc(CNC(=O)C2CCN(S(C)(=O)=O)CC2)c(OC)c1,-1,9,101,97,0,1
COCCNC(=O)C(=O)NNC(=O)COc1ccc(OC)cc1,20,2,101,102,-2,1.2
COc1cccc(COC(=O)c2nn(-c3ccccc3)nc2N)c1,14,13,101,96,0,1
Cc1ccccc1-c1nnc(NC(=O)c2cc3ccccc3oc2=O)s1,19,0,103,100,-3,1.2
CCOC(=O)c1cnn(CCOC(=O)c2ccc(F)cc2)c1NC(=O)c1ccc(F)cc1,-5,-3,96,101,6,1.1
